PMC9064050 (RSC Advances, 2019)

Key:
[1] = test system: Chromobacterium violaceum; test: Kirby–Bauer agar disc diffusion; assay type: cell-based; conditions: for inhibition%: C = (−)Chromobacterium violaceum, eqn (20); for zone of inhibition at 100 µM: Chromobacterium violaceum, read-out: diameter of clear zone inhibition
Outline: (§1)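 Kirby–Bauer disc diffusion on Mueller–Hinton agar (pH 7.2, autoclaved 121 °C for 15 min, ~4 mm deep, held 2–8 °C for 24 h). Plates spread with 24 h cultures. 6 mm discs loaded with 20 μL of 100 μM test compound. Bacteria incubated at 37 °C for 48 h; fungi at 22 °C for 7 days. Clear-zone diameter measured by ruler; % inhibition by eqn (20) against 6 mm control.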

Shigella flexneri = test: Kirby–Bauer agar disc diffusion; assay type: cell-based; conditions: for inhibition%: E = (−)Shigella flexneri, eqn (20); for zone of inhibition at 100 µM: Shigella flexneri, read-out: diameter of clear zone inhibition
Outline: as §1

[2] = test system: Salmonella enteric serovar typhi; test: Kirby–Bauer agar disc diffusion; assay type: cell-based; conditions: for inhibition%: B = (−)Salmonella enteric serovar typhi, eqn (20); for zone of inhibition at 100 µM: Salmonella, TYPHI, read-out: diameter of clear zone inhibition
Outline: as §1

Bacillus cereus = test: Kirby–Bauer agar disc diffusion; assay type: cell-based; conditions: for zone of inhibition at 100 µM: Bacillus cereus, read-out: diameter of clear zone inhibition; for inhibition%: G = (+)Bacillus cereus, eqn (20)
Outline: as §1

Escherichia coli = test: Kirby–Bauer agar disc diffusion; assay type: cell-based; conditions: for inhibition%: A = (−) Escherichia coli, from zone diameter, eqn (20); for zone of inhibition at 100 µM: Escherichia coli, read-out: diameter of clear zone inhibition
Outline: as §1

Pseudomonas aeruginosa = test: Kirby–Bauer agar disc diffusion; assay type: cell-based; conditions: for inhibition%: D = (−)Pseudomonas aeruginosa, eqn (20); for zone of inhibition at 100 µM: Pseudomonas aeruginosa, read-out: diameter of clear zone inhibition
Outline: as §1

Staphylococcus aureus = test: Kirby–Bauer agar disc diffusion; assay type: cell-based; conditions: for inhibition%: F = (+)Staphylococcus aureus, eqn (20); for zone of inhibition at 100 µM: Staphylococcus aureus, read-out: diameter of clear zone inhibition
Outline: as §1

[3] = Ferric reducing antioxidant power
Outline: (§2)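 Absorbance read at 517 nm (DPPH), 230 nm (hydroxyl), 590 nm (superoxide), 546 nm (nitric oxide) and 700 nm (FRAP). FRAP measures the rise in absorbance from Fe3+→Fe2+ reduction with ferricyanide. IC50 taken from % inhibition vs concentration plots.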

[4] = DPPH radical scavenging assay
Outline: as §2

[5] = Superoxide scavenging assay
Outline: as §2

[6] = Hydroxyl radical scavenging assay
Outline: as §2

[7] = Nitric oxide scavenging assay
Outline: as §2

human lung cancer (A549) = test: In vitro anticancer MTT assay; assay type: cell-based; conditions: 50% cell death following 72 h exposure
Outline: (§3)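 MTT viability: cells seeded at 1 × 10^5 per well and incubated 24 h at 37 °C, 5% CO2. Treated with test compound at 10–100 μg mL−1 (from DMSO). Medium removed, wells PBS-washed, RPMI-1640 plus MTT (5 mg mL−1 solution) added for 4 h at 37 °C. Formazan dissolved in DMSO, read at 570 nm. Triplicate wells; IC50 from % viability; cisplatin as reference.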

[8] = test system: normal human dermal fibroblast (NHDF); test: MTT assay on normal cells; assay type: cell-based; conditions: normal cell line; 50% cell death following 72 h exposure
Outline: as §3

breast (MCF-7) = test: In vitro anticancer MTT assay; assay type: cell-based, human; conditions: 50% cell death following 72 h exposure
Outline: as §3

liver cancer (HepG2) = test: In vitro anticancer MTT assay; assay type: cell-based, human; conditions: 50% cell death following 72 h exposure
Outline: as §3

In the case of `[H]/N=C(/N)N[C@H]1[C@H](O)[C@@H](O)[C@H](O[C@@H]2O[C@@H](C)[C@](O)(C=O)[C@H]2O[C@@H]2O[C@@H](CO)[C@H](O)[C@@H](O)[C@@H]2NC)[C@@H](N/C(N)=N\[H])[C@@H]1O` [Streptomycin, streptomycin], the inhibition% [1] is reported as 75%, the zone of inhibition at 100 µM [1] is reported as 24 mm and the inhibition% (Shigella flexneri) is reported as 76%. The zone of inhibition at 100 µM (Shigella flexneri) was 25 mm, the inhibition% [2] was 77% and the zone of inhibition at 100 µM [2] was 26 mm. For the same compound, the zone of inhibition at 100 µM (Bacillus cereus) was 21 mm, the inhibition% (Bacillus cereus) was 71% and the inhibition% (Escherichia coli) was 75%. It also gave a zone of inhibition at 100 µM (Escherichia coli) of 24 mm, an inhibition% (Pseudomonas aeruginosa) of 71% and a zone of inhibition at 100 µM (Pseudomonas aeruginosa) of 21 mm. For the same compound, the inhibition% (Staphylococcus aureus) was 71% and the zone of inhibition at 100 µM (Staphylococcus aureus) was 21 mm.
In the case of `O=C1O[C@H]([C@@H](O)CO)C(O)=C1O` [Ascorbic acid, ascorbic acid], the “% Inhibition, ferric reducing power” value ([3]; 240 µM, 700 nm) is reported as 88.67%, the IC50 ([3]; read-out: IC50, ferric reducing power) is reported as 160 µM and the “% Inhibition, DPPH” value ([4]; 240 µM, 517 nm) is reported as 82.75%. For the same compound, the IC50 ([4]; read-out: IC50, DPPH) was 80 µM, the “% Inhibition, superoxide” value ([5]; 240 µM, 590 nm) was 84.85% and the IC50 ([5]; read-out: IC50, superoxide) was 120 µM. For the same compound, the “% Inhibition, hydroxyl radical” value ([6]; 240 µM, 230 nm) was 78.83%, the IC50 ([6]; read-out: IC50, hydroxyl radical) was 160 µM and the “% Inhibition, nitric oxide” value ([7]; 240 µM, 546 nm) was 72.73%. It also gave an IC50 ([7]; read-out: IC50, nitric oxide) of 200 µM.
With `N.N.[Cl][Pt][Cl]` [Cisplatin, cisplatin] the “IC50 A549” value (human lung cancer (A549)) was 09.62 µg/mL, the “IC50 NHDF” value [8] was 08.08 µg/mL and the “IC50 MCF-7” value (breast (MCF-7)) was 06.11 µg/mL. The “IC50 HepG2” value (liver cancer (HepG2)) was 06.94 µg/mL.
Work on `NCC[C@H](O)C(=O)N[C@@H]1C[C@H](N)[C@@H](O[C@H]2O[C@H](CN)[C@@H](O)[C@H](O)[C@H]2O)[C@H](O)[C@H]1O[C@H]1O[C@H](CO)[C@@H](O)[C@H](N)[C@H]1O` [Amikacin, amikacin] yielded an inhibition% [1] of 75%, a zone of inhibition at 100 µM [1] of 24 mm and an inhibition% (Shigella flexneri) of 70%. For the same compound, the zone of inhibition at 100 µM (Shigella flexneri) was 20 mm, the inhibition% [2] was 73% and the zone of inhibition at 100 µM [2] was 22 mm. The zone of inhibition at 100 µM (Bacillus cereus) was 20 mm, the inhibition% (Bacillus cereus) was 70% and the inhibition% (Escherichia coli) was 73%. The zone of inhibition at 100 µM (Escherichia coli) was 22 mm, the inhibition% (Pseudomonas aeruginosa) was 70% and the zone of inhibition at 100 µM (Pseudomonas aeruginosa) was 20 mm. For the same compound, the inhibition% (Staphylococcus aureus) was 70% and the zone of inhibition at 100 µM (Staphylococcus aureus) was 20 mm.
